According to PubChem BioAssay:
Calls of active or inactive are those of the source.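 How the source made its calls, unless noted: active means Her2 level under about 52% in both replicate screens, with viability over 70% of control (limit read from the data); inconclusive means Her2 under the limit in one screen only, or viability under 70%; inactive means Her2 level above the set limit.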

Assays:
[1] = reducers of endogenous Her2 protein level, primary screen, SKBR3 breast tumor cells, AlphaScreen, ATP viability (AID 461); settings: 18-24 h, measured here: SKBR3 viability, ATP luminescence, at 10 µM;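 on Her2 level: lower value means less Her2 protein in the cells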;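 on viability: percent of carrier control wells set as 100% viability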
[2] = target: Receptor tyrosine-protein kinase erbB-2 (Homo sapiens) (UniProt P04626); test: as above; settings: 18-24 h, at 10 µM, stronger effect = lower value
Receptor tyrosine-protein kinase erbB-2 (Homo sapiens), sequence (P04626 whole entry, looked up): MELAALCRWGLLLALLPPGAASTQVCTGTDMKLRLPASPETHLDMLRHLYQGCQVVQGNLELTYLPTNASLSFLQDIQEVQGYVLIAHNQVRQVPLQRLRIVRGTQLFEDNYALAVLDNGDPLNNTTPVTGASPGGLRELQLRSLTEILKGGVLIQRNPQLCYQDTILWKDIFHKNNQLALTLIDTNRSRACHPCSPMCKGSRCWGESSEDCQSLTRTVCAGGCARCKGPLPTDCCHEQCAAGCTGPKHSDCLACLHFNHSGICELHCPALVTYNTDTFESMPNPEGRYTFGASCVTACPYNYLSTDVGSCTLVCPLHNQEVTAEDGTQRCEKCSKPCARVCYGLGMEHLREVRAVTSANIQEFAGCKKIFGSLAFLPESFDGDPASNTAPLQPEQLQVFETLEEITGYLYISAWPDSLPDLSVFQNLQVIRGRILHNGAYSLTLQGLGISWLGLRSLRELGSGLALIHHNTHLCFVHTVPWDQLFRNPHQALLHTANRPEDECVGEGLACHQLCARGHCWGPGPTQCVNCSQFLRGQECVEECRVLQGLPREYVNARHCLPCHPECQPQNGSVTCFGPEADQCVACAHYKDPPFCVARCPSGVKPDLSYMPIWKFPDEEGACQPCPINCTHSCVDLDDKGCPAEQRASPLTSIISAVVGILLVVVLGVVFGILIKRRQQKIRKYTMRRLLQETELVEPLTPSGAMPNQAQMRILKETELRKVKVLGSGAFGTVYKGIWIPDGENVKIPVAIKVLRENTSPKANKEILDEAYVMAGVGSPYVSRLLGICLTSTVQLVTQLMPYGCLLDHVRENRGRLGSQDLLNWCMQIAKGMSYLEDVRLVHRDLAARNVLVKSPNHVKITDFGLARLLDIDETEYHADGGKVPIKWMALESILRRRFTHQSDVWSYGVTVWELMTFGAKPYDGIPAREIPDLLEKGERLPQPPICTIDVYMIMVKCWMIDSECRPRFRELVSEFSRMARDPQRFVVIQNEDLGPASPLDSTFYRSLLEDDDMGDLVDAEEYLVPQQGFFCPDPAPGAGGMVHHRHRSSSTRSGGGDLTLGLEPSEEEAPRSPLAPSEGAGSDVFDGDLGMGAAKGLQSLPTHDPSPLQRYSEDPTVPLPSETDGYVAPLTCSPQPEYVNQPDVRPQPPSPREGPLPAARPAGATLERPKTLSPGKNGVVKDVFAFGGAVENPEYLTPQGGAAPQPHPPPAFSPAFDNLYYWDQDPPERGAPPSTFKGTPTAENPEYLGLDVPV

[3] = SK-BR-3 cell growth inhibitors, pilot screen, 24 h, human (AID 572;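 active means viability at or below 10% of carrier control in both of two separate runs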;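 further: compound exposure lasted between 18 and 24 h rather than exactly 24 h; 100% = carrier-treated control wells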); settings: SK-BR-3 viability, CellTiter-Glo luminescence, at 10 µM, stronger effect = lower value
[4] = HUVEC growth inhibition – cell-based, human, primary screen (AID 575;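 active means viability at or below 30% in both replicate assays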;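 further: 100% = median of untreated cell wells with 0.1% DMSO on each plate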); settings: HUVEC proliferation, CellTiter-Glo luminescence, 72 h; at 10 µM; stronger effect = lower value
Method in brief: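 Assay system: Primary human umbilical vein endothelial cells | Quantity: 1250 cells per well | Medium: Supplemented EBM, 2% fetal bovine serum | Detection: CellTiter-Glo luminescence measuring cellular ATP | Read-out: % viability vs DMSO wells | Plate: Collagen-coated 384-well format | Times: 72 h exposure, 37 °C, 5% CO2, 30 min RT equilibration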

[5] = growth inhibitors of H69AR lung tumor, primary screen, human, duplicate replicates (AID 580;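 active means viability at or under a set limit in both replicates, limit being median viability minus 3 SD, cut at about 48% in these data, passing the limit was not always enough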;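 further: 100% = mean luminescence of untreated wells and 0% = no signal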); settings: H69AR lung tumor cells viability, ATP luminescence, 72 h; at 10 µM; stronger effect = lower value
[6] = reversal of MRP1-mediated doxorubicin resistance, pilot screen, H69AR cells, doxorubicin co-treatment (AID 601;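 active means viability loss from added drug above about 55%, and viability with drug at most 40%, in both replicates, limit read from the data, passing the limit was not always enough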); settings: CellTiter-Glo, 72 h, at 10 µM; for differential viability (reversal): stronger effect = higher value
[7] = 384-well plate pilot, post-Golgi transport modulator project, inhibition of yeast transport mutant growth (AID 636; in the data active means inhibition above about 31%); settings: absorbance 615 nm, about 18 h, stronger effect = higher value
[8] = growth suppression of yeast trafficking mutant, preliminary HTS, modulators of trafficking downstream of Golgi apparatus project, 1536-format plate, OD 615 nm (AID 637; in the data active means inhibition above about 30%); settings: yeast transport mutant growth, absorbance 615 nm, 18 h; stronger effect = higher value
[9] = H69AR cells + 2 uM doxorubicin, measured here: viability with 2 uM doxorubicin, stronger effect = lower value
[10] = H69AR cells, compound alone cytotoxicity

Structure (SMILES) | viability [1] [%] | Her2 level [2] | viability [3] | viability [4] | viability [5] | differential viability (reversal) ([6]; H69AR cells + 2 uM doxorubicin) | viability [6, 9] [%] | viability [6, 10] [%] | inhibition [7] | inhibition [8]
CN(CCC#N)C(=O)COC(=O)c1ccc(Cl)c(S(N)(=O)=O)c1 | 104 | 97.5% (inactive) | 104% (inactive) | 106% (inactive) | 95.9% (inactive) | 7.13% (inactive) | 88.8 | 95.9 | -4.93% (inactive) | 3.71% (inactive)
O=C(Nc1cccnc1)c1noc2c1CCCCC2 | 110 | 90% (inactive) | 110% (inactive) | 105% (inactive) | 87.3% (inactive) | -2.86% (inactive) | 90.2 | 87.3 | -0.66% (inactive) | 9.5% (inactive)
O=C1CCN(C(=O)c2ccccc2)C2CCCCC12 (stereo not given) | 98 | 124% (inactive) | 98% (inactive) | 105% (inactive) | 90.3% (inactive) | -0.825% (inactive) | 91.1 | 90.3 | -4.55% (inactive) | -11% (inactive)
COc1ccc(C(CNC(=O)CN2C(=O)NC3(CC(C)CC(C)(C)C3)C2=O)N2CCOCC2)cc1 (stereo not given) | 94.5 | 108% (inactive) | 94.5% (inactive) | 90.4% (inactive) | 90.5% (inactive) | 1.81% (inactive) | 88.7 | 90.5 | -5.73% (inactive) | -2.62% (inactive)
CC(=O)Nc1nc(-c2ccc(Cl)cc2)nc(C)c1C(C)=O | 96.5 | 89.5% (inactive) | 96.5% (inactive) | 89% (inactive) | 104% (inactive) | 9.83% (inactive) | 94.6 | 104 | -3.65% (inactive) | -2.83% (inactive)
CCOC(=O)CSc1nnc([C@H](C)NC(=O)OC(C)(C)C)o1 | 104 | 97% (inactive) | 104% (inactive) | 107% (inactive) | 106% (inactive) | 20.2% (inactive) | 85.7 | 106 | -5.58% (inactive) | -10.2% (inactive)
CCOC(=O)c1ccc(NC(=O)c2ccc(NS(C)(=O)=O)cc2)cc1 | 97 | 83% (inactive) | 97% (inactive) | 92.1% (inactive) | 82.9% (inactive) | 3.85% (inactive) | 79 | 82.9 | -0.8% (inactive) | -4.92% (inactive)
O=C(NCc1cccnc1)c1ccc(=O)oc1 | 89.5 | 90% (inactive) | 89.5% (inactive) | 106% (inactive) | 83.4% (inactive) | -4.97% (inactive) | 88.3 | 83.4 | -5.81% (inactive) | -5.33% (inactive)
O=C(Cn1cccc1)N1CCN(C(c2ccccc2)c2ccccc2)CC1 | 102 | 87% (inactive) | 102% (inactive) | 108% (inactive) | 91.4% (inactive) | -4.55% (inactive) | 95.9 | 91.4 | -6.76% (inactive) | 4.33% (inactive)
CCCN(CCC)CCNC(=O)C(NS(=O)(=O)c1ccc2c(c1)CCC(=O)N2)c1ccccc1 (stereo not given) | 87.5 | 86.5% (inactive) | 87.5% (inactive) | 108% (inactive) | 89.4% (inactive) | 0.46% (inactive) | 89 | 89.4 | 1.05% (inactive) | -1.45% (inactive)
Cc1ccccc1NC(=O)c1c(F)c(F)c(F)c(F)c1F | 90.5 | 98% (inactive) | 90.5% (inactive) | 103% (inactive) | 88.9% (inactive) | 2.94% (inactive) | 86 | 88.9 | -5.13% (inactive) | 4.1% (inactive)
COc1ccc(-c2cc(O)cc(O)c2)cc1 | 108 | 89.5% (inactive) | 108% (inactive) | 71.7% (inactive) | 87.6% (inactive) | 7.77% (inactive) | 79.9 | 87.6 | -8.24% (inactive) | 4.26% (inactive)
CC1(C)OC(=O)C(=CNC(CCC(N)=O)C(=O)O)C(=O)O1 (stereo not given) | 100 | 110% (inactive) | 100% (inactive) | 109% (inactive) | 86.2% (inactive) | -14.4% (inactive) | 101 | 86.2 | 6.49% (inactive) | 5.4% (inactive)
CCCC(=O)N(Cc1cc2ccccc2[nH]c1=O)c1ccccc1OC | 97 | 94.5% (inactive) | 97% (inactive) | 105% (inactive) | 105% (inactive) | 5.2% (inactive) | 99.5 | 105 | -0.26% (inactive) | 12.3% (inactive)
CCCc1cn(S(=O)(=O)c2ccc(OC)cc2OC)nc1N | 98 | 84.5% (inactive) | 98% (inactive) | 92.8% (inactive) | 92.4% (inactive) | 3.72% (inactive) | 88.7 | 92.4 | -7.2% (inactive) | 0% (inactive)
O=C(NCc1ccccc1)C1CCN(S(=O)(=O)N2CCCCCC2)CC1 | 85 | 106% (inactive) | 85% (inactive) | 109% (inactive) | 96.7% (inactive) | 3.6% (inactive) | 93.1 | 96.7 | 6.49% (inactive) | -6.23% (inactive)
